Measured values published in ChEMBL document CHEMBL4043295, “Marbostat-100 Defines a New Class of Potent and Selective Antiinflammatory and Antirheumatic Histone Deacetylase 6 Inhibitors” (J Med Chem, 2018).
pKi: −log10 of the molar value. Active and inactive are the calls of the source. The rule behind the calls is not given here.

Assays:
Histone deacetylase 2 = Histone deacetylase 2 (Homo sapiens, UniProt Q92769); test: Inhibition of full length recombinant human C-terminal GST-tagged HDAC2 expressed in baculovirus-infected insect cells using RHKK(Ac)AMC as substrate after 60 mins by fluorimeter
Chain of Histone deacetylase 2 (Q92769 whole entry): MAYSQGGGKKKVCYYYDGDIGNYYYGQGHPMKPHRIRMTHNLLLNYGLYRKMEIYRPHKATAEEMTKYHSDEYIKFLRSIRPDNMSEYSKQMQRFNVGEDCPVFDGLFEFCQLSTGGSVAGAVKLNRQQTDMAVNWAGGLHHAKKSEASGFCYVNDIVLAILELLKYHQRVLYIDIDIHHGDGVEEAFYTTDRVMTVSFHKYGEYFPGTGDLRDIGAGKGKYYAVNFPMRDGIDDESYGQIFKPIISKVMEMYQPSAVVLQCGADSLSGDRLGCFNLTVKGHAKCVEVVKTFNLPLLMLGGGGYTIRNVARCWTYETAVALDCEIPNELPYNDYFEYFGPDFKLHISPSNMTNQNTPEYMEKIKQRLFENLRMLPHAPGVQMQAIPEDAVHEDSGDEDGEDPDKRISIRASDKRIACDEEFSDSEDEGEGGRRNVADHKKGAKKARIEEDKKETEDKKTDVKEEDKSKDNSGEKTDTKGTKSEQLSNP

[1] = biological target: T1, Protein deacetylase HDAC6 (Homo sapiens, UniProt Q9UBN7); test: Inhibition of full length recombinant human N-terminal GST-tagged HDAC6 expressed in baculovirus-infected Sf9 insect cells using RHKK(Ac)AMC as substrate after 90 mins by fluorimeter
T1 sequence (Q9UBN7 whole entry): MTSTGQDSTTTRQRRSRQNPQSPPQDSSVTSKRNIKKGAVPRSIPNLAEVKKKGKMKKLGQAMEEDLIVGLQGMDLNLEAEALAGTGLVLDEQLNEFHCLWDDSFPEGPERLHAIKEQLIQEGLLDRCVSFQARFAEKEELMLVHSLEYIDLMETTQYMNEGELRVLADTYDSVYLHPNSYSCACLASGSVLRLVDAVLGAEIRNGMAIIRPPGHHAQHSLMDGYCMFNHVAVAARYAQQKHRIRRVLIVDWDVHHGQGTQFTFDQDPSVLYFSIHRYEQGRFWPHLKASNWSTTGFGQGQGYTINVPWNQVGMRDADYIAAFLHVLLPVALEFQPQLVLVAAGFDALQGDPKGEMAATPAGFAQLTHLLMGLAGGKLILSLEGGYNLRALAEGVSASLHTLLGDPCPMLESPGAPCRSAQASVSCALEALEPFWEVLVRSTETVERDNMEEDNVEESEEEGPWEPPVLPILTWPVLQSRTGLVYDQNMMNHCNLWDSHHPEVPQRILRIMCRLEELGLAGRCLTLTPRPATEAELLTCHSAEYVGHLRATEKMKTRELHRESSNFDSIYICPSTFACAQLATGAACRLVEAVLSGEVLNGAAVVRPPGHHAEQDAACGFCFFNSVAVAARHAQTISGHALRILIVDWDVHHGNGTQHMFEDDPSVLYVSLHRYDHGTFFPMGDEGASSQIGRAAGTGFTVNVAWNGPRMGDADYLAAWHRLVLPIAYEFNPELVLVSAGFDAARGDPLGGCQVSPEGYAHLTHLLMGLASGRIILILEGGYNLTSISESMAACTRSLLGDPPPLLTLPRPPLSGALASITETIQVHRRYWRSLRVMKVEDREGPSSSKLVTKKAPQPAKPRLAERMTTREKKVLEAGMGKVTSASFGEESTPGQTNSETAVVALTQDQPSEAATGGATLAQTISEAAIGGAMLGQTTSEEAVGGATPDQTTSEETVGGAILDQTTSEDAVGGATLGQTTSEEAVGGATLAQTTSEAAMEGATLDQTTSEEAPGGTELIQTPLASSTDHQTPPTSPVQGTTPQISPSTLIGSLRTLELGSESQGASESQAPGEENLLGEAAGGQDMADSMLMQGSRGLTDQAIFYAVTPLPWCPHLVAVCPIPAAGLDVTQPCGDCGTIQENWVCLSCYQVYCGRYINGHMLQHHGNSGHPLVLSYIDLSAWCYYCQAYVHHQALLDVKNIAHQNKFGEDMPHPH

Histone deacetylase 8 = biological target: T2, Histone deacetylase 8 (Homo sapiens, UniProt Q9BY41); test: Inhibition of recombinant human C-terminal His-tagged HDAC8 (1 to 377 residues) expressed in baculovirus-infected insect cells using RHK(Ac)K(Ac)AMC as substrate after 60 mins by fluorimeter
T2 sequence (Q9BY41 whole entry): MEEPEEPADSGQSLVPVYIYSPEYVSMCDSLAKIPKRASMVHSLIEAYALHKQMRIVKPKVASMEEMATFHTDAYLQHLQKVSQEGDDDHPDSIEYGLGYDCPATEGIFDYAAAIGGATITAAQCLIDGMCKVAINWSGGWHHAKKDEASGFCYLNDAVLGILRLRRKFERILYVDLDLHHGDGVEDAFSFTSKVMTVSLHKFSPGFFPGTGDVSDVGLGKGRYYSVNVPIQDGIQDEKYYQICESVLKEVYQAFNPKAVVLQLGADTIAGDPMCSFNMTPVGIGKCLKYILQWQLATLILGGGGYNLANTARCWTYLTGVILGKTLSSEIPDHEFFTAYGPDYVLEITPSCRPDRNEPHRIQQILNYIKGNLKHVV

[2] = biological target: T3, Protein deacetylase HDAC6 (Homo sapiens) (UniProt Q9UBN7); test: Inhibition of HDAC6 in human MV4-11 cells assessed as induction of alpha-tubulin hyperacetylation after 24 hrs by Western blot method; format: cell-based
T3 sequence (whole entry): T1 sequence (Q9UBN7 whole entry)
In short: (§1)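 MV4-11 cells were exposed to the inhibitor, from 5 nM to 10 µM for 24 h or at 50 nM for 10 min to 48 h. Lysates were immunoblotted for acetylated tubulin, acetylated histone H3 and HDAC6. Acetyl-tubulin was quantified by densitometry normalised to HSP90. MS-275 at 5 µM for 24 h was the comparator. Blots are representative of at least two independent experiments.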

Homo sapiens = species: Homo sapiens; test: Selectivity ratio of Ki for recombinant human C-terminal GST-tagged HDAC2 to Ki for full length recombinant human N-terminal GST-tagged HDAC6
In short: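 Recombinant human HDAC2 and HDAC6 enzymes, fluorescence-based activity assay. […] IC50s were curve-fitted from duplicate determinations. Ki was calculated from IC50 by the Cheng–Prusoff equation, and the ratio was taken from these Ki values. TSA served as internal standard.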

MV4-11 [3] = test: Cell cycle arrest in human MV4-11 cells assessed as accumulation at sub-G1 phase at 30 to 50 nM after 24 hrs by propidium iodide staining-based flow cytometric method; format: functional
In short: (§2)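 Cells were stained with propidium iodide and analysed by flow cytometry for cell-cycle distribution and the subG1 fraction (fragmented DNA). Representative of at least two independent experiments.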

Mus musculus [4] = test: Antiarthritic activity in DBA/1J mouse collagen-induced arthritis model assessed as decrease in clinical scores at 42.3 mg/kg, ip administered every morning for 6 days measured post last dose; format: functional, organism-based
In short: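 Collagen type II-induced arthritis in mice, second experiment, treated at 42.3 mg/kg (equimolar dose) versus vehicle. Clinical arthritis scores were followed from the beginning of treatment.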

Mus musculus [5] = test: Antiarthritic activity in DBA/1J mouse collagen-induced arthritis model assessed as decrease in ratio of articular bone surface to articular bone volume at 42.3 mg/kg, ip administered every morning for 12 to 14 days measured post last dose by microCT method relative to vehicle-treated control; format: functional, organism-based
Mus musculus [6] = test: Antiarthritic activity in DBA/1J mouse collagen-induced arthritis model assessed as reduction of articular bone erosion in arthritic hind paw at 42.3 mg/kg, ip administered every morning for 12 to 14 days measured post last dose by microCT method relative to vehicle-treated control; format: functional, organism-based
Mus musculus [7] = test: Toxicity in DBA/1J mouse collagen-induced arthritis model assessed as effect on red blood cell count at 42.3 mg/kg, ip administered every morning for 12 to 14 days measured post last dose relative to vehicle-treated control; format: organism-based; conditions: in vivo
Mus musculus [8] = test: Toxicity in DBA/1J mouse collagen-induced arthritis model assessed as effect on white blood cell count at 42.3 mg/kg, ip administered every morning for 12 to 14 days measured post last dose relative to vehicle-treated control; format: organism-based; conditions: in vivo
Mus musculus [9] = test: Toxicity in DBA/1J mouse collagen-induced arthritis model assessed as effect on hemoglobin concentration at 42.3 mg/kg, ip administered every morning for 12 to 14 days measured post last dose relative to vehicle-treated control; format: organism-based; conditions: in vivo
[10] = Inhibition of class 1 HDAC in human MV4-11 cells assessed as induction of histone hyperacetylation at 5 uM after 24 hrs by Western blot method; format: cell-based; in short: as §1
MV4-11 [11] = test: Cell cycle arrest in human MV4-11 cells assessed as accumulation at sub-G1 phase at 5 uM after 24 hrs by propidium iodide staining-based flow cytometric method; format: functional; in short: as §2
HEL = test: Cell cycle arrest in human HEL cells at 5 uM after 24 hrs by propidium iodide staining-based flow cytometric method; format: functional
Jurkat = test: Cell cycle arrest in human Jurkat cells at 5 uM after 24 hrs by propidium iodide staining-based flow cytometric method; format: functional
PBMC = test: Induction of apoptosis in human PBMC at 5 uM after 24 hrs by Annexin V/propidium iodide staining-based flow cytometric method; format: cell-based

| Structure (SMILES) | pKi (Histone deacetylase 2) | pKi [1] | pKi (Histone deacetylase 8) | alpha-tubulin hyperacetylation (active/not active) [2] | other results |
| --- | --- | --- | --- | --- | --- |
| CN1CN2Cc3c(c4ccccc4n3Cc3ccc(C(=O)NO)cc3)C(C2)C1=O (centres undefined) | 5.87 | 9.64 | 6.37 | inactive | – |
| O=C(NO)c1ccc(Cn2c3c(c4ccccc42)C2CCN(C3)C2)cc1 (centres undefined) | 5.21 | 8.19 | 5.81 | – | Ratio Ki (Homo sapiens): 940 |
| CN1C(=O)C2CN(Cc3c2c2ccccc2n3Cc2ccc(C(=O)NO)cc2)C1=S (centres undefined) | 6.33 | 9.35 | 7.39 | inactive | – |
| Cc1[nH]c2ccccc2c1CCNCc1ccc(/C=C/C(=O)NO)cc1 | – | – | – | – | Activity (MV4-11 [3]): Active |
| COc1ccc2c(c1)c1c(n2Cc2ccc(C(=O)NO)cc2)CN2CC1C(=O)N(C)C2=O (centres undefined) | 6.51 | 9.82 | 6.91 | Active | – |
| CN1C(=O)[C@H]2CN(Cc3c2c2ccccc2n3Cc2ccc(C(=O)NO)cc2)C1=O | 5.50 | 8.70 | 6.53 | – | – |
| CN1C(=O)C2CN(Cc3c2c2ccccc2n3Cc2ccc(C(=O)O)cc2)C1=O (centres undefined) | < 5.00 | < 4.70 | < 4.40 | – | – |
| CN1C(=O)N2Cc3c(c4ccccc4n3Cc3ccc(C(=O)NO)cc3)C(C2)C1=S (centres undefined) | 6.03 | 9.06 | 6.15 | Active | – |
| CN1C(=O)[C@@H]2CN(Cc3c2c2ccccc2n3Cc2ccc(C(=O)NO)cc2)C1=O | 5.28 | 9.15 | 6.00 | – | – |
| COc1ccc2c3c(n(Cc4ccc(C(=O)NO)cc4)c2c1)CN1CC3C(=O)N(C)C1=O (centres undefined) | 7.15 | 9.49 | 7.03 | Active | – |
| CN1C(=O)C2CN(Cc3c2c2cc(O)ccc2n3Cc2ccc(C(=O)NO)cc2)C1=O (centres undefined) | – | 9.38 | – | – | – |
| CN1C(=O)C2CN(Cc3c2c2ccc4ccccc4c2n3Cc2ccc(C(=O)NO)cc2)C1=O (centres undefined) | – | 8.75 | – | – | – |
| O=C(NO)c1ccc(Cn2c3c(c4ccccc42)CCN2C(=O)CCCC32)cc1 (centres undefined) | 5.14 | 7.52 | 5.78 | – | – |
| CN1C(=O)C2CN(Cc3c2c2cc(OCCN4CCOCC4)ccc2n3Cc2ccc(C(=O)NO)cc2)C1=O.Cl (centres undefined) | 6.50 | 9.32 | 6.14 | – | Activity (Mus musculus [4]): Active; Activity (Mus musculus [5]): Active; Activity (Mus musculus [6]): Active; Activity (Mus musculus [7]): Non-Toxic; Activity (Mus musculus [8]): Non-Toxic; Activity (Mus musculus [9]): Non-Toxic |
| CN1C(=O)C2CN(Cc3c2c2ccccc2n3Cc2cccc(/C=C/C(=O)NO)c2)C1=O (centres undefined) | 6.11 | 7.14 | 7.88 | – | – |
| Nc1ccccc1NC(=O)c1ccc(CNC(=O)OCc2cccnc2)cc1 [ENTINOSTAT] | – | – | – | – | inhibition (INH) [10]: Active; Activity (MV4-11 [11]): Active; Activity (HEL): Active; Activity (Jurkat): Active; Activity (PBMC): Toxic |
| CN1C(=O)C2CN(Cc3c2c2ccccc2n3Cc2ccc(/C=C/C(=O)NO)cc2)C1=O (centres undefined) | 7.18 | 8.38 | 6.69 | – | – |
| O=C(/C=C/c1ccc(Cn2c3c(c4ccccc42)CCN2C(=O)CCCC32)cc1)NO (centres undefined) | 6.63 | 7.85 | 6.14 | – | – |
| CN1CC2CN(Cc3c2c2ccccc2n3Cc2ccc(C(=O)NO)cc2)C1=O (centres undefined) | 6.32 | 9.29 | 6.28 | Active | – |
| CN1C(=O)C2c3c(n(Cc4ccc(C(=O)NO)cc4)c4ccccc34)CCN2C1=O (centres undefined) | 6.00 | 8.73 | 6.12 | – | – |
| CN1C(=O)C2CN(Cc3c2c2cc(OCc4ccccc4)ccc2n3Cc2ccc(C(=O)NO)cc2)C1=O (centres undefined) | – | 10.10 | – | – | – |
| COc1ccc2c(c1)c1c(n2Cc2ccc(C(=O)NO)cc2)CN2CC1C(=O)N(C)C2 (centres undefined) | 6.43 | 9.80 | 6.52 | inactive | – |
